Holding throughout (type): functional
Test [1] can be described thus: Inhibitory concentration against proliferation of mouse splenocytes was determined by measuring mitochondrial dehydrogenase activity using MTT assay. The gist of the method:
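Mouse splenocyte proliferation measured by a 72 h MTT assay, with mitochondrial dehydrogenase activity of surviving cells as read-out. Test agents were in acetate form. Cyclosporin A was included as a comparator. IC50 taken as the concentration giving 50% inhibition.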
A general note: Formazan colour is commonly taken as a measure of viable cells.

Test [2] is filed under the species Mus musculus. Nature of the test: Effect on level of IFN-gamma secretion splenocytes in mice following treatment with 25 uM compound done for 72 hr at 37 degree C. Put shortly: (§1)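 Mouse spleen cells stimulated with concanavalin A in the presence of 25 µM test agent (acetate form) at 37 °C, 5% CO2 for 72 h. Cytokine levels (IL-4 or IFN-γ) in the culture supernatant measured by mouse ELISA kit. Reduction expressed relative to control. Means ± SEM of at least three independent experiments.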

The species entered for test [3] is Mus musculus. Nature of the test: Effect on level of IL-4 secretion in mice splenocytes following treatment with 25 uM compound done for 72 hr at 37 degree C. The gist of the method:
as §1

Broadly, the IC50 is the concentration needed to halve the response being measured. The molecule `OC[C@@H]1N[C@@H](CO)[C@H](O)C(O)[C@H]1O` (stereo not given in full) registered an IC50 in test [1] of 272 µM. The Reduction in the test listed under Mus musculus [2] stood at 51.6%; in the test listed under Mus musculus [3], 84.6%.

In the case of `OC[C@@H]1N[C@H](CO)[C@H](O)[C@@H](O)[C@H]1O`, the IC50 in test [1] amounted to 332 µM. Besides, the values for the Reduction in the test filed under Mus musculus [2] and in the test filed under Mus musculus [3] were 86.2% and 92.3%, respectively.

As for `OC[C@H]1N[C@H](CO)[C@H](O)C(O)[C@H]1O` (stereo not given in full), inhibition in test [1] was half-maximal at 519 µM (IC50). Moreover, the Reduction in the test listed under Mus musculus [2] is on record as 75.89%; in the test filed under Mus musculus [3], 69.2%.

For `O=C(O)[C@H]1N[C@@H](CO)[C@H](O)[C@H](O)[C@H]1O`, it took 346 µM to reach half-maximal inhibition in test [1] (IC50). Also, the Reduction is 24.2% in the test filed under Mus musculus [2] and 92.3% in the test filed under Mus musculus [3].

Take `O=C(O)[C@H]1N[C@H](CO)[C@H](O)[C@H](O)[C@H]1O`: the half-inhibitory concentration (IC50) in test [1] turned out to be 340 µM. Besides, the figures for the Reduction in the test listed under Mus musculus [2] and in the test filed under Mus musculus [3] were 31.2% and 30.8%, respectively.

These data come from ChEMBL document CHEMBL1139521, “Synthetic iminosugar derivatives as new potential immunosuppressive agents” (J Med Chem, 2005).
